In BindingDB's records for doi:10.1016/j.ejmech.2021.113996 (The University of Michigan Medical School, 2022):

How the values were obtained:
[1] = target: Phosphatidylinositol 4,5-bisphosphate 3-kinase catalytic subunit alpha isoform (Homo sapiens, UniProt P42336); test: Inhibition of human PI3Kalpha by TR-FRET based Adapta assay
[2] = target: T1, Phosphatidylinositol 4,5-bisphosphate 3-kinase catalytic subunit delta isoform (Homo sapiens, UniProt O00329); test: Inhibition of human PI3Kdelta by TR-FRET based Adapta assay
T1 sequence (O00329 whole entry): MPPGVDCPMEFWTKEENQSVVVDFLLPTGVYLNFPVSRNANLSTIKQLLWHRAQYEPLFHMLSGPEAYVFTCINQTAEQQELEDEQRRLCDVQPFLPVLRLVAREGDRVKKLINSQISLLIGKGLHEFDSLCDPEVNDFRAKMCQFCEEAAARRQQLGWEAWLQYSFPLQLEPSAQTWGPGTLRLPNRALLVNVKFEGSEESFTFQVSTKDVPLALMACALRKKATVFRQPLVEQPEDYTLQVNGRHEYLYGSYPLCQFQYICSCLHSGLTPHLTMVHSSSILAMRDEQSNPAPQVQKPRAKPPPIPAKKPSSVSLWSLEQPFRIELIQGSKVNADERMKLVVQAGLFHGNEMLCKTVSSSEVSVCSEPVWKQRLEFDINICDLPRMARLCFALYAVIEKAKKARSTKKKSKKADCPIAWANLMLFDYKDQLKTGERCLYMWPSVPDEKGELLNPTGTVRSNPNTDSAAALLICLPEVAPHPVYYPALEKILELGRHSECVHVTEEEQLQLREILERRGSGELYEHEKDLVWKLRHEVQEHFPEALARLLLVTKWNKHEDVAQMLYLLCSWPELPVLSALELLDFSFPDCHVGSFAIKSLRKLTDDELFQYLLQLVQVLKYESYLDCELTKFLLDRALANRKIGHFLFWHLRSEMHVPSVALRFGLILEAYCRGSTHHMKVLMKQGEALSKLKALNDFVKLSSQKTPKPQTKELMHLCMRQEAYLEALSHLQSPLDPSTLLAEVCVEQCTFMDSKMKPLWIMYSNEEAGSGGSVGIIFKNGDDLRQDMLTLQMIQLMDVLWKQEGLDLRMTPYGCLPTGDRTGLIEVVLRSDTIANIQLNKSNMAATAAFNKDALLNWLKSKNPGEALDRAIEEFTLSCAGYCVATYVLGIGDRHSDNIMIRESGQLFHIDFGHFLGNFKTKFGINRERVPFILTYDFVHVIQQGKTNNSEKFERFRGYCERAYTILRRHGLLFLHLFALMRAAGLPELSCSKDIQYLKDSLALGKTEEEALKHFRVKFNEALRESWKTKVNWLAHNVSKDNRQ

[3] = target: Phosphatidylinositol 4,5-bisphosphate 3-kinase catalytic subunit gamma isoform (Homo sapiens, UniProt P48736); test: Inhibition of human PI3Kgamma by TR-FRET based Adapta assay
[4] = target: Phosphatidylinositol 4,5-bisphosphate 3-kinase catalytic subunit beta isoform (Homo sapiens, UniProt P42338); test: Inhibition of human PI3Kbeta by TR-FRET based Adapta assay
Method in brief: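 Purified human PI3K isoforms α, β, γ and δ assayed by fluorescence-based Adapta TR-FRET lipid kinase assay (outsourced). Inhibitor range 0.1 nM–10 μM. IC₅₀ is the mean ± SEM of three experiments, each run in duplicate.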

Chain of Phosphatidylinositol 4,5-bisphosphate 3-kinase catalytic subunit alpha isoform (P42336 whole entry, canonical isoform): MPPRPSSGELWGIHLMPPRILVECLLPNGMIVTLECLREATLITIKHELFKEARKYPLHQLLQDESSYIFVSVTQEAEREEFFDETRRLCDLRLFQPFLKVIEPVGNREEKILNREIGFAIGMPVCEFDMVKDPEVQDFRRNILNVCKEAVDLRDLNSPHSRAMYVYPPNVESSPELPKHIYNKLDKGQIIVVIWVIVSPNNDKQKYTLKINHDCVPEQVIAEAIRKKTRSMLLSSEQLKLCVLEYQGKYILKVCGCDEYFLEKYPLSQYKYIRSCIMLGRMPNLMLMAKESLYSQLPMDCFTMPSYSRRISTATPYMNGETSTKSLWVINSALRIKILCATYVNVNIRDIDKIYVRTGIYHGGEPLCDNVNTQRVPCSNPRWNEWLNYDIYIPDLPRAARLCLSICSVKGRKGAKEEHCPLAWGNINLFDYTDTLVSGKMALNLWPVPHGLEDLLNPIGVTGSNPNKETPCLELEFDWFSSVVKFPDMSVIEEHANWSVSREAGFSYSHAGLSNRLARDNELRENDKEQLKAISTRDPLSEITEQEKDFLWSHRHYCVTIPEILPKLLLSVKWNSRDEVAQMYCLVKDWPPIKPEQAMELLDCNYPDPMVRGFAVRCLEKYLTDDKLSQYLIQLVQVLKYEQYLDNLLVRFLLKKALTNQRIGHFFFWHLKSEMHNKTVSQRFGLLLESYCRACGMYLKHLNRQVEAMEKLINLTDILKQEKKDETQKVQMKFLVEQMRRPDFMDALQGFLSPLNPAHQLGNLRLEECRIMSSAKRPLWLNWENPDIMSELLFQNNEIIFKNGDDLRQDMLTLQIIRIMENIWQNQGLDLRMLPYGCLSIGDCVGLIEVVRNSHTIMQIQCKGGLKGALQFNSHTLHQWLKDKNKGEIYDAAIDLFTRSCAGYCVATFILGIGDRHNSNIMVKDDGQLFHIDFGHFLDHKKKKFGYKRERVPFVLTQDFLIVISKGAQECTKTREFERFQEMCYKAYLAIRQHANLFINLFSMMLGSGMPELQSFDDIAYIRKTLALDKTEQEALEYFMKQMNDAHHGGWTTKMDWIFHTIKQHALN
Chain of Phosphatidylinositol 4,5-bisphosphate 3-kinase catalytic subunit beta isoform (P42338 whole entry, canonical isoform): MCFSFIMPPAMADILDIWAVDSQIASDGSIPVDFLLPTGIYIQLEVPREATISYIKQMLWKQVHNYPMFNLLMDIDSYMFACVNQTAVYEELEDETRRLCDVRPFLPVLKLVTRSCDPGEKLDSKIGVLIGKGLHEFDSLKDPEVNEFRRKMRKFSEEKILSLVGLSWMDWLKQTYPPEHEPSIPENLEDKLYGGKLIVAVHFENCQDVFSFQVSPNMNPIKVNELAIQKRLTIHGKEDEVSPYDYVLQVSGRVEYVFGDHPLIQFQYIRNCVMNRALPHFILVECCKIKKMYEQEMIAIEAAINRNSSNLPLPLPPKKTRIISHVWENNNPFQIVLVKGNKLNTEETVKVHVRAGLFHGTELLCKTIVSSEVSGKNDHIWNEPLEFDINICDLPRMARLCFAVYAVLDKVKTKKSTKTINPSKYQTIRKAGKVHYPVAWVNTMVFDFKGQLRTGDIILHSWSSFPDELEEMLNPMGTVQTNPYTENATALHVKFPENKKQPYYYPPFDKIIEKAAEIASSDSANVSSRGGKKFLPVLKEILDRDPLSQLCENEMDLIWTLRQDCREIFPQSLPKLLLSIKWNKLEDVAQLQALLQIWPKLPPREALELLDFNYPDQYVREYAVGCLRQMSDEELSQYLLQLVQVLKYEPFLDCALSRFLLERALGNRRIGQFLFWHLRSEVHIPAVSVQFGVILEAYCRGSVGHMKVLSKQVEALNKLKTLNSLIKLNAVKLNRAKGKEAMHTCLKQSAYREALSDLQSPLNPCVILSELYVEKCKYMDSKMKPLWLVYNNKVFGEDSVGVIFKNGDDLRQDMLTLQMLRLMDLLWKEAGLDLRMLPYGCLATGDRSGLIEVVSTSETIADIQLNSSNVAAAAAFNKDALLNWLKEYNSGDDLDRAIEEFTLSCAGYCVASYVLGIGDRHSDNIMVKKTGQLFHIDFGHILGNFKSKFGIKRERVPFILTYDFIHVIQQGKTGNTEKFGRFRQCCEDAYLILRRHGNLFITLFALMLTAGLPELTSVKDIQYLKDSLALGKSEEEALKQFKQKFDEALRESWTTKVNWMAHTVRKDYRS
Chain of Phosphatidylinositol 4,5-bisphosphate 3-kinase catalytic subunit gamma isoform (P48736 whole entry, canonical isoform): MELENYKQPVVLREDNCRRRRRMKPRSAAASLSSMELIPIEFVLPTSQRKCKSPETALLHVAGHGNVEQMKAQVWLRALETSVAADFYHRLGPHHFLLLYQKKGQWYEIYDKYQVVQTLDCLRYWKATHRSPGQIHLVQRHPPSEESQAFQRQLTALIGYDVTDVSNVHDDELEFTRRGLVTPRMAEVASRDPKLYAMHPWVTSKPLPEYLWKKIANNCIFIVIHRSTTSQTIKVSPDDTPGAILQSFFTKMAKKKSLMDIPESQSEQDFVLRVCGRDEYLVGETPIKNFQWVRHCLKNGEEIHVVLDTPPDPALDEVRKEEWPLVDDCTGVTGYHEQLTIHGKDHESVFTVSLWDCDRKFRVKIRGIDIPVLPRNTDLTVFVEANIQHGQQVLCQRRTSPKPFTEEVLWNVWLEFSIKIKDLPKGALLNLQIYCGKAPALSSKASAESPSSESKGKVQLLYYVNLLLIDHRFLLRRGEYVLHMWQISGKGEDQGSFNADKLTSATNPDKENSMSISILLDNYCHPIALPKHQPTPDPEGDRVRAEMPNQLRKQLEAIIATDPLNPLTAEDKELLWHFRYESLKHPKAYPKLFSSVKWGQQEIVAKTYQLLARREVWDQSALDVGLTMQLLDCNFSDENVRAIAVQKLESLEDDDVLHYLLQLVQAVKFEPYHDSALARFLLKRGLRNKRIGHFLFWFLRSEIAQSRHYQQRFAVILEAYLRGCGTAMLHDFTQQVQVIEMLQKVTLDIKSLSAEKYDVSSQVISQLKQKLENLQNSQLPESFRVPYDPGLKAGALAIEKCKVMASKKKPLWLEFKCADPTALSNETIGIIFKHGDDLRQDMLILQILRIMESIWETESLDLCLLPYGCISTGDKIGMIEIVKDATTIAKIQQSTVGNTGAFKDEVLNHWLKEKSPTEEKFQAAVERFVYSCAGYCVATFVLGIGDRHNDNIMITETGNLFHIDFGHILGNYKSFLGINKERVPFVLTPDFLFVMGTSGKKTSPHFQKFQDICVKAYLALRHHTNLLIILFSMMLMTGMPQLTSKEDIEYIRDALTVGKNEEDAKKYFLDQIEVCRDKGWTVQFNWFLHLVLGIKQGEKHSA

| IC50 [1] [µM] | IC50 [2] [µM] | IC50 [3] [µM] | IC50 [4] [µM] | SMILES |
| --- | --- | --- | --- | --- |
| 0.0082 | 0.0029 | – | – | CC(=O)N1CCN(c2nc(N3CCOCC3)nc(-n3c(C(F)F)nc4ccccc43)n2)CC1 |
| 0.18 | 0.142 | – | – | FC(F)c1nc2ccccc2n1-c1nc(N2CCNCC2)nc(N2CCOCC2)n1 |
| 0.148 | 0.047 | 0.869 | 0.627 | CNCCN(CCO)c1nc(N2CCOCC2)nc(-n2c(C(F)F)nc3ccccc32)n1 |
